Activity calls are given as the source filed them. No cut-off for these calls is given here.
Columns and labels:
Conditions in all cases: Bos taurus
Calf thymus DNA [1] = test: Binding affinity to calf thymus DNA at 20 uM after 20 mins by UV spectrophotometer analysis; type: nucleic-acid assay
Method in brief: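 Compound stock diluted in cuvette to 20 µM final with degassed 100 mM NaCl, 10 mM NaH2PO4, pH 7.0. Calf thymus DNA was added from stock. After each addition the sample was heated to 65 °C and cooled slowly (5 °C/min), and the UV-vis spectrum was recorded 20 min later at 25 °C. DNA concentration was set from ε260 = 6600 M−1 cm−1.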

Calf thymus DNA [2] = test: Binding affinity to calf thymus DNA assessed as change on melting temperature (reference value: 76 degC)
Calf thymus DNA [3] = test: Binding affinity to calf thymus DNA assessed as fluorescence enhancement at 20 uM by steady state fluorescence emission spectroscopic analysis relative to control

| Activity (Calf thymus DNA [1]) | Tm (Calf thymus DNA [2]) | fold change (FC) (Calf thymus DNA [3]) | SMILES |
| --- | --- | --- | --- |
| Active | 79 °C | 2.8 | C=CCO[C@H]1O[C@H](C(=O)N(Cc2ccc(CN(Cc3cnc4ccccc4n3)C(=O)[C@H]3O[C@H](OCC=C)[C@H](O)[C@@H](O)[C@@H]3O)cc2)Cc2cnc3ccccc3n2)[C@@H](O)[C@H](O)[C@H]1O |
| Active | 78 °C | 5.5 | O=C1[C@H]2O[C@H](OC/C=C/CO[C@H]3O[C@H](C(=O)N(Cc4cnc5ccccc5n4)Cc4ccc(cc4)CN1Cc1cnc4ccccc4n1)[C@@H](O)[C@H](O)[C@H]3O)[C@H](O)[C@@H](O)[C@@H]2O |
| Active | 81 °C | 2.8 | C=CCCCO[C@H]1O[C@H](C(=O)N(Cc2ccc(CN(Cc3cnc4ccccc4n3)C(=O)[C@H]3O[C@H](OCCCC=C)[C@H](O)[C@@H](O)[C@@H]3O)cc2)Cc2cnc3ccccc3n2)[C@@H](O)[C@H](O)[C@H]1O |

More lines, now with the values behind:

| SMILES | Activity (Calf thymus DNA [1]) | Tm (Calf thymus DNA [2]) | fold change (FC) (Calf thymus DNA [3]) |
| --- | --- | --- | --- |
| CS[C@H]1SC[C@H]2C(=O)N(C)[C@@H](C(C)C)C(=O)OC[C@@H](NC(=O)c3cnc4ccccc4n3)C(=O)N[C@@H](C)C(=O)N(C)[C@@H]1C(=O)N(C)[C@@H](C(C)C)C(=O)OC[C@@H](NC(=O)c1cnc3ccccc3n1)C(=O)N[C@@H](C)C(=O)N2C | Active | 79 °C |  |
| O=C1[C@H]2O[C@H](OCCC/C=C/CCCO[C@H]3O[C@H](C(=O)N(Cc4cnc5ccccc5n4)Cc4ccc(cc4)CN1Cc1cnc4ccccc4n1)[C@@H](O)[C@H](O)[C@H]3O)[C@H](O)[C@@H](O)[C@@H]2O | Active | 79 °C |  |

Source: ChEMBL document CHEMBL1641499, “Towards echinomycin mimetics by grafting quinoxaline residues on glycophane scaffolds” (Bioorg Med Chem, 2011)
